ChEMBL document CHEMBL1134389, “Mapping and fitting the peripheral benzodiazepine receptor binding site by carboxamide derivatives. Comparison of different approaches to quantitative ligand-receptor interaction modeling” (J Med Chem, 2001)

Biological target: Translocator protein (Rattus norvegicus, UniProt P16257)
Assay: Test in vitro, for potential ability to displace [3H]1 from PBR in rat brain cortex
Format: tissue-based
Procedure, shortened: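 Rat cortical membranes homogenized in ice-cold PBS (50 mM, pH 7.4) with 100 mM NaCl, spun at 1000g, then pellet washed three times at 50000g and resuspended in PBS. Assay stopped by GF/B filtration, counted by liquid scintillation. IC50 fitted from six displacer concentrations, triplicate.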

Translocator protein, sequence (P16257 whole entry, looked up): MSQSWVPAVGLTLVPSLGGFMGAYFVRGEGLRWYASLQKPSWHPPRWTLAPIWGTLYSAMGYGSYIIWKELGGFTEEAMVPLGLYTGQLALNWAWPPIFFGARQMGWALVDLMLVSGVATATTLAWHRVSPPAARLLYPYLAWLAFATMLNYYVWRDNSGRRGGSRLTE

| SMILES | IC50 [µM] |
| --- | --- |
| Cc1nc2ccccc2c(-c2ccccc2)c1C(=O)N(C)c1ccccc1 | > 10 |
| CCCN(CCC)C(=O)c1ccccc1CN(CC)Cc1ccccc1 | 8.87 |
| CCCN(CCC)C(=O)c1c(C)nc2ccccc2c1-c1ccccc1 | > 10 |
| CCN(Cc1ccccc1)Cc1ccccc1C(=O)N(CC)CC | 8.21 |
| CCN(Cc1ccccc1)Cc1nc2ccccc2c(-c2ccccc2)c1C(=O)NCc1ccccc1 | 2.9 |
| CCN(Cc1ccccc1)Cc1cc(-c2ccccc2)c2ccccc2n1 | 3.4 |
| CCN(CC)C(=O)c1c(C)nc2ccccc2c1-c1ccccc1 | > 10 |
| CCOC(=O)c1c(Cl)nc2ccccc2c1-c1ccccc1 | 3.7 |
| CCN(Cc1ccccc1)Cc1ccccc1C(=O)N(C)c1ccccc1 | > 10 |
| CCN(Cc1ccccc1)Cc1ccccc1C(=O)N(C)C | > 10 |

The next compounds have a lower IC50 than those just listed; values first:

| IC50 [µM] | SMILES |
| --- | --- |
| 0.41 | Cc1ccc(CN2Cc3nc4ccccc4c(-c4ccccc4)c3C2=O)cc1 |
| 0.005 | CCN(CC)C(=O)c1cc(-c2ccccc2)c2ccccc2c1 |
| 0.54 | CCOC(=O)c1c(N(CC)Cc2ccccc2)nc2ccccc2c1-c1ccccc1 |
| 0.373 | CCN(Cc1ccccc1)Cc1nc2ccccc2c(-c2ccccc2)c1C(=O)N(CC)CC |
| 0.21 | O=C1c2c(nc3ccccc3c2-c2ccccc2)CN1Cc1ccc(Cl)cc1 |
| 1.32 | CCN(Cc1ccccc1)Cc1nc2ccccc2c(-c2ccccc2)c1C(=O)N(C)c1ccccc1 |
| 0.027 | CCN(CC)C(=O)c1cc(-c2ccccc2)c2ccccc2n1 |
| 0.456 | CCCN(CCC)C(=O)c1c(CN(CC)Cc2ccccc2)nc2ccccc2c1-c1ccccc1 |
| 0.872 | CCCNC(=O)c1c(CN(CC)Cc2ccccc2)nc2ccccc2c1-c1ccccc1 |
| 0.7 | CCOC(=O)c1c(CN(CC)Cc2ccccc2)nc2ccccc2c1-c1ccccc1 |
| 1.19 | CCOC(=O)c1c(CN2CCc3ccccc3C2)nc2ccccc2c1-c1ccccc1 |
| 0.229 | CCN(Cc1ccccc1)Cc1nc2ccccc2c(-c2ccccc2)c1C(=O)N(C)C |
| 2.48 | CCN(Cc1ccccc1)Cc1nc2ccccc2c(-c2ccccc2)c1C(=O)N(C)c1ccc(Cl)cc1 |
| 0.0041 | CCN(Cc1ccccc1)Cc1c(C(=O)N(CC)CC)nc2ccccc2c1-c1ccccc1 |
